Measured values from ChEMBL document CHEMBL1138684, “Determinants of retinoid X receptor transcriptional antagonism” (J Med Chem, 2004).
One block for each compound: values may come before it.

Key:
[1] = target: T1, Retinoic acid receptor beta (Homo sapiens) (UniProt P10826); assay: Antagonism of retinoic acid receptor beta activity induced by retinoic acid at 10e-7 M; type: functional
T1 sequence (whole entry): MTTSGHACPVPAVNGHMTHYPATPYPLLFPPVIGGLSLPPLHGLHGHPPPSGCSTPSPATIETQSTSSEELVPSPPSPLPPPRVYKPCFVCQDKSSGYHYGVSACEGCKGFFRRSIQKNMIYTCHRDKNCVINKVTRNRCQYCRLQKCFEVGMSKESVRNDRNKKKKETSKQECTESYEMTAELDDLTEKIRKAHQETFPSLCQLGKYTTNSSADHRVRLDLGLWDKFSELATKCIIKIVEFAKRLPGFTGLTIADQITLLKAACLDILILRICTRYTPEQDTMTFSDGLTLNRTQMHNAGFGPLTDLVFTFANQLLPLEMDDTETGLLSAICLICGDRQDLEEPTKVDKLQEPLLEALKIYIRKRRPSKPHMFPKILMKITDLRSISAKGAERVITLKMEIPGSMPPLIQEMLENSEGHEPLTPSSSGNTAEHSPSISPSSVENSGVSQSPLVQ
Summary of the method: (§1)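 CV-1 cells kept in DMEM with 10% FCS and seeded 16-24 h before calcium precipitation cotransfection: RARα, β or γ vector (100 µg) with (TREpal)2-tk-CAT or CRBP-I-tk-CAT reporter (200 µg), plus β-gal vector. At 20 h, medium switched to 5% charcoal-stripped FCS. Cells got 1 × 10^-7 M trans-RA ± test agent for 24 h. CAT normalized to β-gal, as % of trans-RA alone.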

[2] = target: T1, Retinoic acid receptor beta (Homo sapiens); assay: Antagonism of retinoic acid receptor beta activity induced by retinoic acid at 10e-6 M; type: functional; summary of the method: as §1
[3] = target: T2, Retinoic acid receptor alpha (Homo sapiens) (UniProt P10276); assay: Antagonism of retinoic acid receptor alpha activity induced by retinoic acid at 10e-5 M; type: functional; summary of the method: as §1
T2 sequence (whole entry): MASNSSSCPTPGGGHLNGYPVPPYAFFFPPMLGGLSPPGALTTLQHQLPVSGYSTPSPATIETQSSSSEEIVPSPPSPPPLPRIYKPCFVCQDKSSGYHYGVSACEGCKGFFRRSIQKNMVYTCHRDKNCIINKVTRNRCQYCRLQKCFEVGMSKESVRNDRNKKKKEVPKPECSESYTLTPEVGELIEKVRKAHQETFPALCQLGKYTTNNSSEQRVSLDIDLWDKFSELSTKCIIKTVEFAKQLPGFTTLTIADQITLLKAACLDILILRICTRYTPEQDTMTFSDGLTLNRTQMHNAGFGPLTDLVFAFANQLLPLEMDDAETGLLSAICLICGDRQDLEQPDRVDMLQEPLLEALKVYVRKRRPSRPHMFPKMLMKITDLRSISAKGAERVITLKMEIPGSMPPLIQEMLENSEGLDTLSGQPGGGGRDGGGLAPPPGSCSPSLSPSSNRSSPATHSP

[4] = target: T3, Retinoic acid receptor RXR-alpha (Homo sapiens, UniProt P19793); assay: Inhibition of [3H]9-cis-retinoic acid binding to human retinoid X receptor alpha ligand-binding domain expressed in Escherichia coli
T3 sequence (P19793 whole entry): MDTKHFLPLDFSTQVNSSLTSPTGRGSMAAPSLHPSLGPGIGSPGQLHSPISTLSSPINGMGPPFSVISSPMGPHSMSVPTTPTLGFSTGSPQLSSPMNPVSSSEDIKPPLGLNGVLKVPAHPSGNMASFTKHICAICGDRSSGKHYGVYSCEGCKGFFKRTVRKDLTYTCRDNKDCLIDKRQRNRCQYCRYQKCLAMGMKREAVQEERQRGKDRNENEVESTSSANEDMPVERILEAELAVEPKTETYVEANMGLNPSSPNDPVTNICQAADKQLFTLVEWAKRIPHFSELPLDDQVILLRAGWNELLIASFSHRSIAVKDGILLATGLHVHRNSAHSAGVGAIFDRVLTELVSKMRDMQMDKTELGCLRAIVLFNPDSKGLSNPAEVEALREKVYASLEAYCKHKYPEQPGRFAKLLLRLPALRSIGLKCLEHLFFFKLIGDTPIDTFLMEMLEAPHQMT

[5] = target: T2, Retinoic acid receptor alpha (Homo sapiens); assay: Antagonism of retinoic acid receptor alpha activity induced by retinoic acid at 10e-6 M; type: functional; summary of the method: as §1
[6] = target: T2, Retinoic acid receptor alpha (Homo sapiens); assay: Antagonism of retinoic acid receptor alpha activity induced by retinoic acid at 10e-7 M; type: functional; summary of the method: as §1
[7] = target: T4, Retinoic acid receptor gamma (Homo sapiens) (UniProt P13631); assay: Antagonism of retinoic acid receptor gamma activity induced by retinoic acid at 10e-5 M; type: functional; summary of the method: as §1
T4 sequence (whole entry): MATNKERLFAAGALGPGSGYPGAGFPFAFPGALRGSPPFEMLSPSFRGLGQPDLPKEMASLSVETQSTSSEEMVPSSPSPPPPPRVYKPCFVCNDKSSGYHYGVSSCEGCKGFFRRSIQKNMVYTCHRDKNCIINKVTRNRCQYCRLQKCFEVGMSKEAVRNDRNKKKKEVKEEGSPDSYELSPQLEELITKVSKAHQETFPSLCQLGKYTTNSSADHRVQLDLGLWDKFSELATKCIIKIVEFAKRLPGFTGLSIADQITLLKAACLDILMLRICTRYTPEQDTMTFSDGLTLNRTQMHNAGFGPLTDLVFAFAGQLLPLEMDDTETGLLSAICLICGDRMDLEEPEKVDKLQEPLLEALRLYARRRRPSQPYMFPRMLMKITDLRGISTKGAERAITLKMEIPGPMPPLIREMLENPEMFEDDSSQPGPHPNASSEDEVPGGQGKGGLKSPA

[8] = target: T4, Retinoic acid receptor gamma (Homo sapiens); assay: Antagonism of retinoic acid receptor gamma activity induced by retinoic acid at 10e-6 M; type: functional; summary of the method: as §1
[9] = target: T5, Retinoic acid receptor RXR-alpha (Homo sapiens) (UniProt P19793); assay: Antagonism of retinoid X receptor alpha activity induced by retinoic acid […] at 10e-5 M; type: functional
T5 sequence (whole entry): T3 sequence (P19793 whole entry)
Summary of the method: (§2)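 CV-1 cells in DMEM/10% FCS, cotransfected by calcium precipitation with RXRα vector (20 µg), CRBP-II-tk-CAT reporter (200 µg) and β-gal vector. At 20 h, medium changed to 5% charcoal-stripped FCS. Cells treated 24 h with 1 × 10^-7 M 9-cis-RA ± test agent. CAT activity normalized to β-gal, expressed relative to 9-cis-RA alone as 100%.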

[10] = target: T5, Retinoic acid receptor RXR-alpha (Homo sapiens); assay: Antagonism of retinoid X receptor alpha activity induced by retinoic acid […] at 10e-6 M; type: functional; summary of the method: as §2
[11] = target: T1, Retinoic acid receptor beta (Homo sapiens); assay: Antagonism of retinoic acid receptor beta activity induced by retinoic acid at 10e-5 M; type: functional; summary of the method: as §1
[12] = target: T5, Retinoic acid receptor RXR-alpha (Homo sapiens); assay: Antagonism of retinoid X receptor alpha activity induced by retinoic acid […] at 10e-7 M; type: functional; summary of the method: as §2
[13] = target: T4, Retinoic acid receptor gamma (Homo sapiens); assay: Antagonism of retinoic acid receptor gamma activity induced by retinoic acid at 10e-7 M; type: functional; summary of the method: as §1

SMILES: CCCCc1cc2c(cc1C(=C1CC1)c1ccc(C(=O)O)cc1)C(C)(C)CCC2(C)C
Relative activation [1]: 98%
Relative activation [2]: 88%
Relative activation [3]: 22%
IC50 [4]: 500 nM
Relative activation [5]: 45%
Relative activation [6]: 82%
Relative activation [7]: 91%
Relative activation [8]: 99%
Relative activation [9]: 48%
Relative activation [10]: 88%
Relative activation [11]: 65%
Relative activation [12]: 115%
Relative activation [13]: 95%

SMILES: CCCCOc1cc2c(cc1C(=C1CC1)c1ccc(C(=O)O)cc1)C(C)(C)CCC2(C)C
IC50 [4]: 270 nM

SMILES: C=C(c1ccc(C(=O)O)cc1)c1cc2c(cc1CCCC)C(C)(C)CCC2(C)C
Relative activation [1]: 94%
Relative activation [2]: 102%
Relative activation [3]: 20%
Relative activation [5]: 30%
Relative activation [6]: 75%
Relative activation [7]: 110%
Relative activation [8]: 94%
Relative activation [9]: 150%
Relative activation [10]: 130%
Relative activation [11]: 84%
Relative activation [12]: 114%
Relative activation [13]: 89%

SMILES: CCCOc1cc2c(cc1C(=C1CC1)c1ccc(C(=O)O)cc1)C(C)(C)CCC2(C)C
IC50 [4]: 120 nM

SMILES: Cc1cc2c(cc1C(=C1CC1)c1ccc(C(=O)O)cc1)C(C)(C)CCC2(C)C
IC50 [4]: 21 nM

The remaining compounds from weak to strong by IC50 [4], led by results:

IC50 [4]: 10 nM
SMILES: CCCCOc1cc2c(cc1C(=C1CC1)c1ccc(C(=O)O)cn1)C(C)(C)CCC2(C)C

IC50 [4]: 6 nM
SMILES: CCCOc1cc2c(cc1C(=C1CC1)c1ccc(C(=O)O)cn1)C(C)(C)CCC2(C)C
